Tests used:
panel of 291 kinases = settings: 1 µM, overlapping panel of 272 kinases; ref 30 (Mandal et al., 2014); cited from earlier work
[1] = system: L929 RIPK3-/- + RIPK3 K51A/R69H cells; test: Cell viability assay with or without zVAD, L929 RIPK3-/- + RIPK3 K51A/R69H; type: cell-based, mouse
Method in brief: (§1)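 L929 cells were grown in MEM with 10% FBS. RIPK3 was knocked out by CRISPR/Cas9 (sgRNA against mouse RIPK3), and knockout was confirmed by sequencing and immunoblot. Knockout lines with or without re-expressed RIPK3 K51A or K51A/R69H were seeded at 10,000–20,000 cells/well and left to attach for 24 h. Cells were exposed to test compound alone or with zVAD for 18–20 h. Viability was read by CCK-8 (1–2 h, 37 °C, A450). Three experiments in triplicate; CC50 by nonlinear regression.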

mRIPK3^KD R69H = mRIPK3^KD R69H (Mus musculus, UniProt Q9QZL0, C111A/R69H); test: Size-exclusion chromatography; settings: protein 10 mg/mL, compound 1 mM
Method in brief: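 Mouse RIPK3 kinase domain 1-313 (C111A/R69H, C-terminal 10×His) was expressed in Sf-9 cells by baculovirus, with 10 µM test compound or DMSO added to the lysate. Ni-NTA eluate was concentrated to 10 mg/mL, incubated with 1 mM compound and centrifuged at 17,000 g for 15 min. It was then run on Superdex 200 Increase 10/300 in 25 mM Tris pH 8.0, 150 mM NaCl, 5 mM DTT plus 10 µM compound. Three independent runs.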

[2] = system: L929 cells (TNF-α-induced necroptosis); test: Necroptosis induction and inhibition assay in L929; type: cell-based, mouse; settings: Mus musculus, L929, read-out: EC50^L929 against TNF-α-induced necroptosis, mouse TNF-α (20 ng/mL) and zVAD (10 μM), CCK-8
[3] = system: caspase 3 activity in L929 cell lysates; test: Caspase 3 activity in L929 cell lysates; type: cell-based, mouse
Method in brief: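 L929 cells were cultured 12 h in 12-well plates, then exposed to test compound or DMSO for 0, 1, 2, 3 or 4 h. Protein was measured by BCA. Lysate was incubated with Ac-DEVD-pNA overnight at 37 °C and read at A405 minus blank. Three experiments, each in triplicate.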

[4] = system: L929 RIPK3-/- + RIPK3 K51A cells; test: Cell viability assay with or without zVAD, L929 RIPK3-/- + RIPK3 K51A; type: cell-based, mouse; settings: 1.6 μM, without zVAD
Method in brief: as §1

[5] = system: HT29 cells (TNF-α-induced necroptosis); test: Necroptosis induction and inhibition assay in HT29; type: cell-based, human; settings: Homo sapiens, HT-29, read-out: EC50^HT29 against TNF-α-induced necroptosis, zVAD (20 μM), human TNF-α (40 ng/mL), Smac mimetic SM-164 (100 nM), CCK-8
[6] = system: caspase 3 and caspase 8 cleavage in L929 cells; test: Western blot of caspase 3 and caspase 8 cleavage in L929 cells; type: cell-based, mouse; settings: L929, 3 hours
Method in brief: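 L929 cells in 12-well plates at about 80% confluency were exposed for 3 h to test compound, DMSO or medium, each with 10 µM zVAD. Cells were lysed at room temperature in a Triton X-100/Tris-based 1× SDS sample buffer and boiled 10 min. Proteins were run on 15% SDS-PAGE and blotted to PVDF. Membranes were blocked in 5% milk and probed for caspase 3 and caspase 8 cleavage overnight at 4 °C. Three independent experiments.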

RIPK3-RIPK1 interaction = RIPK3-RIPK1 interaction (Mus musculus, UniProt Q9QZL0); test: RIPK1 immunoprecipitation; type: cell-based; settings: L929, 10 µM, 5 hours
Method in brief: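 Lysates were cleared at 17,000 g for 15 min at 4 °C, and an input sample was kept. Lysate was incubated with anti-RIPK1 antibody on protein A/G magnetic beads for 2 h at 4 °C. Co-precipitated RIPK3 was detected by Western blot. Normalized quantification came from three independent experiments.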

RIPK3-mediated apoptosis = settings: cited from earlier work

RIPK3-RIPK1 interaction, sequence (Q9QZL0 whole entry): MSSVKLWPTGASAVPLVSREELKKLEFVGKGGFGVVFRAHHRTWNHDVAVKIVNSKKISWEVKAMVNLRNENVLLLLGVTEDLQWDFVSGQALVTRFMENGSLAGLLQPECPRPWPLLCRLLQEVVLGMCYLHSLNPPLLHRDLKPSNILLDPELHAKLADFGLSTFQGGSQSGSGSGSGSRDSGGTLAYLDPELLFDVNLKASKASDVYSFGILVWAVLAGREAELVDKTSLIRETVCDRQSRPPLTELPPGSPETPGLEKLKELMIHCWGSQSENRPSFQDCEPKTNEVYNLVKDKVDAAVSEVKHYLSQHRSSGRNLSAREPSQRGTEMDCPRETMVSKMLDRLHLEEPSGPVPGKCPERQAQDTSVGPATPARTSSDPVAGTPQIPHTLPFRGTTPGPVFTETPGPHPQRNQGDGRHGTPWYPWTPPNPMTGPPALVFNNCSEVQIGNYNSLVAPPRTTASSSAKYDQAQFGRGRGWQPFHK
mRIPK3^KD R69H, sequence (Q9QZL0 1-313 R69H/C111A): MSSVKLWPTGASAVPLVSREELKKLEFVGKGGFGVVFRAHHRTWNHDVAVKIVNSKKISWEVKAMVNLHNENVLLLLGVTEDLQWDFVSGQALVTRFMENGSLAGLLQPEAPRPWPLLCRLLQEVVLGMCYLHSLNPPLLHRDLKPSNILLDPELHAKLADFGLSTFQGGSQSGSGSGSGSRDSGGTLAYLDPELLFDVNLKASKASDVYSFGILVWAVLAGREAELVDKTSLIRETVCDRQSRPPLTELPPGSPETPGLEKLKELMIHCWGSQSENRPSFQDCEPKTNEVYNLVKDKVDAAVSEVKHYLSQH

Compound	number of kinases inhibited by >65% (panel of 291 kinases) [kinases]	apoptosis in cells expressing RIPK3 K51A and R69H double mutation [1]	elution position of mRIPK3^KD R69H in complex with inhibitor (mRIPK3^KD R69H)	EC50 [2] [µM]	concentration at which caspase 3 is activated [3] [µM]	viability of cells expressing the ATPase-inactive RIPK3 K51A mutant [4]	EC50 [5] [µM]	activation of the apoptotic pathway: cleavage of caspase 8 and caspase 3 (Western blot) [6]	interaction between RIPK3 and RIPK1 (co-immunoprecipitation) (RIPK3-RIPK1 interaction)	concentration triggering RIPK3-mediated apoptosis relative to EC50 (RIPK3-mediated apoptosis)
CC(C)S(=O)(=O)c1ccc2nccc(Nc3ccc4scnc4c3)c2c1 [GSK'872, reference compound]	13	does not cause such apoptosis	aligns with a monomer	3.6	5	significantly reduces the viability	7.9	cleavage of caspase 8 and caspase 3	enhances the interaction between RIPK3 and RIPK1	
GSK'840										approximately twice their EC50 values
